System: U2OS
Test: Multiplex assay against U2OS
Assay type: toxicity, cell-based
Conditions: human
How it was run: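 With compound added, live cells were imaged on a CQ1 microscope at 37°C and 5% CO2; staining with Hoechst33342, BioTracker Green Microtubule Cytoskeleton Dye, MitoTracker Red and Annexin V Alexa Fluor 680 had been done at seeding. The CellPathfinder machine-learning gating scheme split cells into Hoechst high-intensity objects or normal cells, normal cells into healthy, pyknosed or fragmented nuclei, and pyknosed cells into mitotic or apoptotic. The tubulin, mitochondrial-mass and membrane-permeability phenotypes are per cents of healthy-nucleus cells.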

[1] = 12 h, 1 µM, compound concentration 1 uM, replicate 1
[2] = 12 h, 1 µM, compound concentration 1 uM, replicate 2
[3] = 12 h, 10 µM, compound concentration 10 uM, replicate 1
[4] = 12 h, 10 µM, compound concentration 10 uM, replicate 2
[5] = 24 h, 1 µM, compound concentration 1 uM, replicate 1
[6] = 24 h, 1 µM, compound concentration 1 uM, replicate 2
[7] = 24 h, 10 µM, compound concentration 10 uM, replicate 1
[8] = 24 h, 10 µM, compound concentration 10 uM, replicate 2
[9] = 48 h, 1 µM, compound concentration 1 uM, replicate 1
[10] = 48 h, 1 µM, compound concentration 1 uM, replicate 2
[11] = 48 h, 10 µM, compound concentration 10 uM, replicate 1
[12] = 48 h, 10 µM, compound concentration 10 uM, replicate 2

O=C(Nc1ccc(Cl)cc1)Nc1cccc(-c2cccc(N3CCCC3)n2)c1
Population Apoptotic (%) [1]: 44% | Population Fragmented Nuclei (%) [1]: 11% | Population Healthy Nuclei (%) [1]: 79% | Population Hoechst High Intensity Objects (%) [1]: 10% | Population Membrane Permeable-Phenotype (%) [1]: 7% | Population Mitochondria Different-Phenotype (%) [1]: 7% | Population Mitotic Cells (%) [1]: 55% | Population Normal (%) [1]: 89% | Population Pyknosed Nuclei (%) [1]: 9% | Population Tubulin-Different-Phenotype (%) [1]: 7% | Total Cell Count [1]: 158 | Population Apoptotic (%) [2]: 25% | Population Fragmented Nuclei (%) [2]: 17% | Population Healthy Nuclei (%) [2]: 76% | Population Hoechst High Intensity Objects (%) [2]: 7% | Population Membrane Permeable-Phenotype (%) [2]: 10% | Population Mitochondria Different-Phenotype (%) [2]: 8% | Population Mitotic Cells (%) [2]: 75% | Population Normal (%) [2]: 92% | Population Pyknosed Nuclei (%) [2]: 6% | Population Tubulin-Different-Phenotype (%) [2]: 12% | Total Cell Count [2]: 83 | Population Apoptotic (%) [3]: 58% | Population Fragmented Nuclei (%) [3]: 10% | Population Healthy Nuclei (%) [3]: 65% | Population Hoechst High Intensity Objects (%) [3]: 10% | Population Membrane Permeable-Phenotype (%) [3]: 80% | Population Mitochondria Different-Phenotype (%) [3]: 12% | Population Mitotic Cells (%) [3]: 41% | Population Normal (%) [3]: 89% | Population Pyknosed Nuclei (%) [3]: 24% | Population Tubulin-Different-Phenotype (%) [3]: 82% | Total Cell Count [3]: 109 | Population Apoptotic (%) [4]: 72% | Population Fragmented Nuclei (%) [4]: 3% | Population Healthy Nuclei (%) [4]: 78% | Population Hoechst High Intensity Objects (%) [4]: 7% | Population Membrane Permeable-Phenotype (%) [4]: 69% | Population Mitochondria Different-Phenotype (%) [4]: 7% | Population Mitotic Cells (%) [4]: 27% | Population Normal (%) [4]: 92% | Population Pyknosed Nuclei (%) [4]: 17% | Population Tubulin-Different-Phenotype (%) [4]: 74% | Total Cell Count [4]: 69 | Population Apoptotic (%) [5]: 41% | Population Fragmented Nuclei (%) [5]: 6% | Population Healthy Nuclei (%) [5]: 83% | Population Membrane Permeable-Phenotype (%) [5]: 5% | Population Mitotic Cells (%) [5]: 58% | Population Pyknosed Nuclei (%) [5]: 9% | Population Tubulin-Different-Phenotype (%) [5]: 3% | Population Apoptotic (%) [6]: 20% | Population Fragmented Nuclei (%) [6]: 18% | Population Healthy Nuclei (%) [6]: 75% | Population Hoechst High Intensity Objects (%) [6]: 6% | Population Membrane Permeable-Phenotype (%) [6]: 7% | Population Mitochondria Different-Phenotype (%) [6]: 3% | Population Mitotic Cells (%) [6]: 80% | Population Normal (%) [6]: 93% | Population Pyknosed Nuclei (%) [6]: 6% | Population Tubulin-Different-Phenotype (%) [6]: 12% | Total Cell Count [6]: 94 | Population Apoptotic (%) [7]: 83% | Population Fragmented Nuclei (%) [7]: 17% | Population Healthy Nuclei (%) [7]: 54% | Population Hoechst High Intensity Objects (%) [7]: 21% | Population Membrane Permeable-Phenotype (%) [7]: 53% | Population Mitochondria Different-Phenotype (%) [7]: 13% | Population Mitotic Cells (%) [7]: 16% | Population Normal (%) [7]: 78% | Population Pyknosed Nuclei (%) [7]: 28% | Population Tubulin-Different-Phenotype (%) [7]: 61% | Total Cell Count [7]: 131 | Population Apoptotic (%) [8]: 72% | Population Fragmented Nuclei (%) [8]: 13% | Population Hoechst High Intensity Objects (%) [8]: 25% | Population Membrane Permeable-Phenotype (%) [8]: 46% | Population Mitochondria Different-Phenotype (%) [8]: 15% | Population Mitotic Cells (%) [8]: 27% | Population Normal (%) [8]: 74% | Population Pyknosed Nuclei (%) [8]: 31% | Population Tubulin-Different-Phenotype (%) [8]: 46% | Total Cell Count [8]: 81 | Population Apoptotic (%) [9]: 30% | Population Fragmented Nuclei (%) [9]: 4% | Population Healthy Nuclei (%) [9]: 88% | Population Hoechst High Intensity Objects (%) [9]: 6% | Population Membrane Permeable-Phenotype (%) [9]: 1% | Population Mitochondria Different-Phenotype (%) [9]: 5% | Population Mitotic Cells (%) [9]: 69% | Population Normal (%) [9]: 93% | Population Pyknosed Nuclei (%) [9]: 6% | Population Tubulin-Different-Phenotype (%) [9]: 2% | Total Cell Count [9]: 245 | Population Apoptotic (%) [10]: 50% | Population Fragmented Nuclei (%) [10]: 8% | Population Healthy Nuclei (%) [10]: 83% | Population Hoechst High Intensity Objects (%) [10]: 5% | Population Membrane Permeable-Phenotype (%) [10]: 4% | Population Mitochondria Different-Phenotype (%) [10]: 9% | Population Mitotic Cells (%) [10]: 50% | Population Normal (%) [10]: 94% | Population Pyknosed Nuclei (%) [10]: 7% | Population Tubulin-Different-Phenotype (%) [10]: 12% | Total Cell Count [10]: 110 | Population Apoptotic (%) [11]: 91% | Population Fragmented Nuclei (%) [11]: 21% | Population Healthy Nuclei (%) [11]: 33% | Population Hoechst High Intensity Objects (%) [11]: 31% | Population Membrane Permeable-Phenotype (%) [11]: 31% | Population Mitochondria Different-Phenotype (%) [11]: 29% | Population Mitotic Cells (%) [11]: 8% | Population Normal (%) [11]: 68% | Population Pyknosed Nuclei (%) [11]: 44% | Population Tubulin-Different-Phenotype (%) [11]: 33% | Total Cell Count [11]: 221 | Population Apoptotic (%) [12]: 87% | Population Fragmented Nuclei (%) [12]: 19% | Population Healthy Nuclei (%) [12]: 26% | Population Hoechst High Intensity Objects (%) [12]: 39% | Population Membrane Permeable-Phenotype (%) [12]: 40% | Population Mitochondria Different-Phenotype (%) [12]: 25% | Population Mitotic Cells (%) [12]: 12% | Population Normal (%) [12]: 60% | Population Pyknosed Nuclei (%) [12]: 53% | Population Tubulin-Different-Phenotype (%) [12]: 48% | Total Cell Count [12]: 108

COc1cccc2cc(-c3nc([C@H]4CC[C@H](C(=O)O)CC4)n4ncnc(N)c34)[nH]c12 [OSI-027]
Population Apoptotic (%) [1]: 55% | Population Fragmented Nuclei (%) [1]: 14% | Population Healthy Nuclei (%) [1]: 81% | Population Hoechst High Intensity Objects (%) [1]: 1% | Population Membrane Permeable-Phenotype (%) [1]: 10% | Population Mitochondria Different-Phenotype (%) [1]: 6% | Population Mitotic Cells (%) [1]: 44% | Population Normal (%) [1]: 98% | Population Pyknosed Nuclei (%) [1]: 3% | Population Tubulin-Different-Phenotype (%) [1]: 21% | Total Cell Count [1]: 227 | Population Apoptotic (%) [2]: 33% | Population Fragmented Nuclei (%) [2]: 18% | Population Healthy Nuclei (%) [2]: 79% | Population Hoechst High Intensity Objects (%) [2]: 7% | Population Membrane Permeable-Phenotype (%) [2]: 8% | Population Mitochondria Different-Phenotype (%) [2]: 3% | Population Mitotic Cells (%) [2]: 66% | Population Normal (%) [2]: 92% | Population Pyknosed Nuclei (%) [2]: 1% | Population Tubulin-Different-Phenotype (%) [2]: 31% | Total Cell Count [2]: 117 | Population Apoptotic (%) [3]: 8% | Population Fragmented Nuclei (%) [3]: 5% | Population Healthy Nuclei (%) [3]: 76% | Population Hoechst High Intensity Objects (%) [3]: 10% | Population Membrane Permeable-Phenotype (%) [3]: 10% | Population Mitochondria Different-Phenotype (%) [3]: 21% | Population Mitotic Cells (%) [3]: 91% | Population Normal (%) [3]: 89% | Population Pyknosed Nuclei (%) [3]: 17% | Population Tubulin-Different-Phenotype (%) [3]: 27% | Total Cell Count [3]: 160 | Population Apoptotic (%) [4]: 14% | Population Fragmented Nuclei (%) [4]: 14% | Population Healthy Nuclei (%) [4]: 78% | Population Hoechst High Intensity Objects (%) [4]: 17% | Population Membrane Permeable-Phenotype (%) [4]: 7% | Population Mitochondria Different-Phenotype (%) [4]: 26% | Population Mitotic Cells (%) [4]: 85% | Population Normal (%) [4]: 82% | Population Pyknosed Nuclei (%) [4]: 7% | Population Tubulin-Different-Phenotype (%) [4]: 39% | Total Cell Count [4]: 101 | Population Apoptotic (%) [5]: 29% | Population Fragmented Nuclei (%) [5]: 10% | Population Healthy Nuclei (%) [5]: 81% | Population Hoechst High Intensity Objects (%) [5]: 3% | Population Membrane Permeable-Phenotype (%) [5]: 6% | Population Mitochondria Different-Phenotype (%) [5]: 5% | Population Mitotic Cells (%) [5]: 70% | Population Normal (%) [5]: 96% | Population Pyknosed Nuclei (%) [5]: 8% | Total Cell Count [5]: 270 | Population Apoptotic (%) [6]: 42% | Population Fragmented Nuclei (%) [6]: 13% | Population Healthy Nuclei (%) [6]: 82% | Population Hoechst High Intensity Objects (%) [6]: 5% | Population Membrane Permeable-Phenotype (%) [6]: 10% | Population Mitochondria Different-Phenotype (%) [6]: 7% | Population Mitotic Cells (%) [6]: 57% | Population Normal (%) [6]: 94% | Population Pyknosed Nuclei (%) [6]: 3% | Population Tubulin-Different-Phenotype (%) [6]: 29% | Total Cell Count [6]: 144 | Population Apoptotic (%) [7]: 13% | Population Fragmented Nuclei (%) [7]: 6% | Population Healthy Nuclei (%) [7]: 81% | Population Hoechst High Intensity Objects (%) [7]: 7% | Population Membrane Permeable-Phenotype (%) [7]: 12% | Population Mitochondria Different-Phenotype (%) [7]: 20% | Population Mitotic Cells (%) [7]: 86% | Population Normal (%) [7]: 92% | Population Pyknosed Nuclei (%) [7]: 11% | Population Tubulin-Different-Phenotype (%) [7]: 31% | Total Cell Count [7]: 190 | Population Apoptotic (%) [8]: 0% | Population Fragmented Nuclei (%) [8]: 14% | Population Healthy Nuclei (%) [8]: 84% | Population Hoechst High Intensity Objects (%) [8]: 11% | Population Membrane Permeable-Phenotype (%) [8]: 11% | Population Mitochondria Different-Phenotype (%) [8]: 31% | Population Mitotic Cells (%) [8]: 100% | Population Normal (%) [8]: 88% | Population Pyknosed Nuclei (%) [8]: 1% | Population Tubulin-Different-Phenotype (%) [8]: 34% | Total Cell Count [8]: 120

Source: ChEMBL document CHEMBL4689842, “EUbOPEN Chemogenomics Library wave 1” (2021)
